# Screening data deposited in PubChem by Broad Institute.
# RAD54 inh – blocks human RAD54 Holliday junction branch migration. FAM/BHQ fluorescence. inhibition, % at 10.4 µM. actives 0.14% (n = 360,000);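 active = mean normalized replicate activity at least 40 and at least half of replicates scoring 40 or more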;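 also: inhibitors cause a drop in the FAM fluorescence signal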
# RAD52 anneal inh – inhibitors of human RAD52 DNA annealing | AID 651710 | recombinant RAD52 DNA annealing, FRET fluorescence | P43351 | actives 0.46% (n = 360,000) | inhibition, % at 18.7 µM;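 active = every replicate showing at least 50% inhibition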
# Target sequence (P43351 whole entry, looked up): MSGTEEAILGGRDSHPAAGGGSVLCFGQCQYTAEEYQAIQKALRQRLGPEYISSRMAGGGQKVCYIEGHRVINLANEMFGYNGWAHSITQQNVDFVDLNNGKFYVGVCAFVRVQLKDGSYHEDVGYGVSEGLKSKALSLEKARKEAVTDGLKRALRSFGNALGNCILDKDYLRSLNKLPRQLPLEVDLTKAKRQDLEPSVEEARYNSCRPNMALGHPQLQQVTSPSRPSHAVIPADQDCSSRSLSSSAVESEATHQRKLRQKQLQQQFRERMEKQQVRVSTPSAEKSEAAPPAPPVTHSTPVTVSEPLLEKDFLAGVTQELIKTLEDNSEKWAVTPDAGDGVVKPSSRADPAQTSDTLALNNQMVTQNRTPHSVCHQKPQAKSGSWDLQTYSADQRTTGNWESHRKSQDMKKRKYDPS
# FN deposition inh – fibronectin deposition inhibition; AH1F fibroblasts, Alexa488-fibronectin deposition fluorescence, overnight; inhibition, % at 12.6 µM; actives 0.086% (n = 350,000); AID 743247;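 active = mean inhibition across replicates of 30% or more, regardless of how many single replicates reach that level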
#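 Assay system: AH1F fibroblasts assembling fluorescent fibronectin matrix; Amount: 10000 AH1F cells per well; Buffer or medium: DMEM, 2% serum; Probe or stimulus: Alexa488-fibronectin, 24 nM final in well; Doses: single compound dose, delivered by pin transfer; Incubation: 1 h adhesion, overnight exposure; Measured by: fluorescence 485/525 nm; Read-out: fibronectin deposition inhibition.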
# PAX8 inh HTS – lowers PAX8-driven luciferase in RMG-I cells; RMG-I TPO-luciferase reporter, SteadyGlo, 24 h; inhibition, % at 12.6 µM; actives 1.2% (n = 360,000); AID 652154;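 active = mean replicate inhibition at least 60% with every replicate also reaching 60%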;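 also: luciferase light reporting Pax8 driven TPO promoter activity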
# Numbers stand for hits; - = inactive; . = not tested or not shown. Sampled rows, rich in hits. Any-hit rate of the full collection: about 1.3%.
SMILES,RAD54 inh,RAD52 anneal inh,FN deposition inh,PAX8 inh HTS
O=C(c1ccc(F)cc1)N1CC(=O)N2[C@H](C1)[C@H](c1ccc(/C=C/c3ccccc3)cc1)[C@@H]2CO,.,-,.,69
CCC(=O)N1CCN(c2ccc(NC(=O)c3ccc([N+](=O)[O-])o3)cc2Cl)CC1,.,-,59.9,99.0
O=C(Nc1cc(F)ccc1F)N1CCCCN2[C@@H](CO)[C@@H](c3ccc(C4=CCCCC4)cc3)[C@@H]2C1,-,54.4,-,-
C/C(=N\NC(=O)c1ccccc1-n1cccc1)c1ccccn1,-,-,-,71
CN1C(=O)c2cc(NC(=O)Nc3ccc(Cl)cc3)ccc2OC[C@@H]2O[C@@H](CC(=O)NCCN3CCCCC3)CC[C@H]21,-,53,-,-
CN([C@@H](C(=O)OC(C)(C)C)c1ccccc1)S(=O)(=O)c1cccc(S(=O)(=O)N(C)[C@@H](C(=O)OC(C)(C)C)c2ccccc2)c1,-,-,-,-
COCC(=O)N1CCCCN2[C@H](C1)[C@@H](c1ccc(-c3ccc(C)cc3)cc1)[C@@H]2CO,-,.,.,115
CC[C@H](C)[C@@H](C(=O)NCCCCCCCCCCC(=O)N1CCNCC1)n1cc(CCCCN=C(N)N)nn1,-,-,-,-
O=C(CN1C(=O)/C(=C/c2ccccc2)Sc2ccccc21)NCCCN1CCOCC1,-,-,-,-
C=CCOC(=O)C1=C(C)NC(=O)NC1c1ccc2c(c1)OCO2 (centres undefined),-,-,-,-
Cc1cc(=O)n2nc(N3CCC(C(=O)N4CCN(C)CC4)CC3)sc2n1,-,.,.,.
CC(=O)Nc1ccc(C(=O)Nc2cc(C(F)(F)F)ccc2-n2cnc3ccccc32)cc1,.,.,-,-
CN(C)CCCn1cnc2c(c1=N)C(c1ccccc1)c1ccc3ccccc3c1O2 (centres undefined),-,76.2,-,-
O=C(C[C@H]1CC[C@H]2[C@@H](COC[C@@H](O)CN2Cc2ccc(Oc3ccccc3)cc2)O1)N1CCCCC1,-,-,-,100
N#C[C@@H]1[C@H](c2ccc(-c3ccccc3F)cc2)[C@@H](CO)N1C(=O)Cc1ccccc1,-,-,-,103
CCOC(=O)c1cnn(CCOC(=O)c2cccc(F)c2)c1NC(=O)c1cccc(F)c1,-,-,-,110
O=C(C[C@H]1CC[C@@H]2[C@H](COC[C@H](O)CN2S(=O)(=O)c2ccc(F)cc2)O1)NCC1CCCCC1,-,59,-,-
COc1ccc(C#Cc2ccc3c(c2)O[C@@H](CN(C)C(=O)NC2CCCCC2)[C@H](C)CN([C@@H](C)CO)S3(=O)=O)cc1,-,-,.,.
Cc1cc(C)n2ncc(C(=O)NCc3ccc(Cl)cc3)c2n1,-,.,46,.
O=C(Nc1nn[nH]n1)c1ccc(S(=O)(=O)N2CCCCC2)cc1,.,-,-,-
O=C1N[C@@H](Cc2c[nH]c3ccccc23)COC(=O)[C@@H](Cc2ccc(F)cc2)CC/C=C/C[C@@H]1CC(=O)N(CCO)Cc1ccccc1,-,-,-,75
Cc1nnc(N/N=C/c2ccccc2O)n1N,.,-,-,-
CCc1ccc(OCC(O)CN2CCCC2)cc1 (centres undefined),-,-,-,-
CC(C)CC#Cc1ccc2c(c1)O[C@@H](CN(C)Cc1ccncc1)[C@H](C)CN([C@@H](C)CO)S2(=O)=O,-,-,.,87
CN(Cc1c(C(=O)N/N=C/c2cccc(O)c2)nnn1-c1nonc1N)C1CCCCC1,-,-,-,-
SMILES,RAD54 inh,RAD52 anneal inh,FN deposition inh,PAX8 inh HTS
CCn1c(CC(=O)Nc2cccc(OC)c2)nnc1SCC(=O)Nc1nccs1,.,-,.,.
C[C@@H]1CN([C@H](C)CO)C(=O)c2c(c3ccccc3n2C)-c2ccccc2CO[C@@H]1CN(C)S(=O)(=O)c1ccc(C(F)(F)F)cc1,.,-,-,93
COc1ccccc1CNC1CCN(Cc2ccccc2)CC1,-,-,-,-
Cn1c(SCc2cccc([N+](=O)[O-])c2)nc2ccccc2c1=O,-,-,-,-
C[C@H]1CCCCO[C@H](CN(C)C(=O)C2CCCCC2)[C@@H](C)CN([C@@H](C)CO)C(=O)c2cc(NC(=O)Nc3ccc(F)cc3)ccc2O1,-,-,.,84.6
CCCCc1nnc(NC(=O)CCS(=O)(=O)c2ccc(Cl)cc2)s1,-,-,-,77
CC=Cc1ccc2n(c1=O)C[C@@H]1[C@@H](CO)[C@H](C(=O)NCCC)N(CC3CCCC3)[C@H]21 (mixture of isomers),-,-,.,-
Cc1[nH]n(-c2ccc(Cl)cc2)c(=O)c1C=NC12CN3CN(CN(C3)C1)C2,.,-,-,81
